Reference: the array DNA melting data of Ke et al. (doi:10.1101/2024.01.08.574731)

Assays:
[1] = folding enthalpy; higher = less favourable; fluorescence melt of hairpins on a sequencing array, two-state fit; conditions: sodium 0.088 M
How it was run: (§1)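 Melting temperature and folding enthalpy were obtained by bootstrapped two-state fitting. Fits used Cy3 fluorescence of library hairpins with annealed Cy3 and quencher oligos on a sequenced MiSeq flow cell, imaged in 50 mM Na-HEPES pH 8.0, 25 mM NaCl in 2.5 °C steps up to 60 °C and normalised to pre-quench Cy3 and control constructs. Four replicates were combined by inverse-variance weighting, and fitted temperatures were raised by 9.35 °C to match UV melts.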

[2] = melting temperature; fluorescence melt of hairpins on a sequencing array, two-state fit, raised by 9.35 °C to match UV melts; conditions: sodium 0.088 M
How it was run: as §1

| Sequence | folding enthalpy [1] | Tm [2] |
| --- | --- | --- |
| AAAGGGAAACCTTT (((((....))))) | -10 kcal/mol | 32.2 °C |
| AACGAGAAATCGTT (((((....))))) | -16.9 kcal/mol | 38.5 °C |
| AAGATGAAAATCTT (((((....))))) | -8.93 kcal/mol | 28.4 °C |
| AATGGGAAACCATT (((((....))))) | -14.1 kcal/mol | 37.7 °C |
| ACAGGGAAACCTGT (((((....))))) | -18.8 kcal/mol | 48.3 °C |
| ACAGTGAAAACTGT (((((....))))) | -19.2 kcal/mol | 45.7 °C |
| ACATCGAAAGATGT (((((....))))) | -19.6 kcal/mol | 52.6 °C |
| ACCAAGAAATTGGT (((((....))))) | -13.7 kcal/mol | 37.5 °C |
| ACCATGAAAATGGT (((((....))))) | -20.3 kcal/mol | 46.6 °C |
| ACCGGGAAACCGGT (((((....))))) | -16.6 kcal/mol | 66.5 °C |
| ACCTTGAAAAAGGT (((((....))))) | -13.4 kcal/mol | 47.3 °C |
| ACGAGGAAACTCGT (((((....))))) | -26 kcal/mol | 50.3 °C |
| ACGCAGAAATGCGT (((((....))))) | -21.7 kcal/mol | 55.7 °C |
| ACTACGAAAGTAGT (((((....))))) | -18.7 kcal/mol | 50.9 °C |
| ACTCGGAAACGAGT (((((....))))) | -20.8 kcal/mol | 52.3 °C |
| ACTTTGAAAAAAGT (((((....))))) | -8.08 kcal/mol | 30.6 °C |
| AGAAACAGAAATGGTTCT ((((.((....)).)))) | -22.8 kcal/mol | 33.1 °C |
| AGAAACCGAAAGGCTTCT ((((.((....)).)))) | -28.4 kcal/mol | 40.9 °C |
| AGAAGGAAACTTCT (((((....))))) | -13.6 kcal/mol | 30.7 °C |
| AGCAGGAAACTGCT (((((....))))) | -22.8 kcal/mol | 52.7 °C |
| AGCCTGAAAAGGCT (((((....))))) | -18.2 kcal/mol | 66.1 °C |
| AGGAAGAAATTCCT (((((....))))) | -11.9 kcal/mol | 28.9 °C |
| ATAGGGAAACCTAT (((((....))))) | -11.2 kcal/mol | 32.4 °C |
| ATAGTGAAAACTAT (((((....))))) | -12.8 kcal/mol | 30.4 °C |
| ATATCGAAAGATAT (((((....))))) | -15.8 kcal/mol | 42.2 °C |

| Sequence | folding enthalpy [1] | Tm [2] |
| --- | --- | --- |
| ATATGGAAACATAT (((((....))))) | -11.4 kcal/mol | 27.6 °C |
| ATCCCGAAAGGGAT (((((....))))) | -29.1 kcal/mol | 60.9 °C |
| ATCTGGAAACAGAT (((((....))))) | -18.3 kcal/mol | 39.1 °C |
| ATCTTGAAAAAGAT (((((....))))) | -9.95 kcal/mol | 32.9 °C |
| ATGCGGAAACGCAT (((((....))))) | -17.1 kcal/mol | 57.7 °C |
| ATGTAGAAATACAT (((((....))))) | -7.12 kcal/mol | 28.2 °C |
| ATTCGGAAACGAAT (((((....))))) | -18.4 kcal/mol | 44.8 °C |
| ATTCTGAAAAGAAT (((((....))))) | -12.6 kcal/mol | 32.2 °C |
| ATTGCGAAAGCAAT (((((....))))) | -17.5 kcal/mol | 57.6 °C |
| ATTGTGAAAACAAT (((((....))))) | -14.9 kcal/mol | 39 °C |
| ATTTCGAAAGAAAT (((((....))))) | -16 kcal/mol | 42.1 °C |
| CAACAGAAATGTTG (((((....))))) | -22.1 kcal/mol | 40.8 °C |
| CAACCAGAAATGGTTG ((((((....)))))) | -29.4 kcal/mol | 53.1 °C |
| CAACTGAAAAGTTG (((((....))))) | -22.1 kcal/mol | 46.2 °C |
| CAAGAGAAATCTTG (((((....))))) | -10.5 kcal/mol | 31.7 °C |
| CAATCAGAAATGGTTG (((.((....)).))) | -13.9 kcal/mol | 29.3 °C |
| CAATCGAAAGATTG (((((....))))) | -22.6 kcal/mol | 51.3 °C |
| CACAAGAAATTGTG (((((....))))) | -21.7 kcal/mol | 37.6 °C |
| CAGGTGAAAACCTG (((((....))))) | -24.5 kcal/mol | 53 °C |
| CATCCGAAAGGATG (((((....))))) | -25.8 kcal/mol | 63.1 °C |
| CATGAGAAATCATG (((((....))))) | -13.9 kcal/mol | 43.9 °C |
| CCCAAGAAATTGGG (((((....))))) | -17.3 kcal/mol | 45.3 °C |
| CCCGAGAAATCGGG (((((....))))) | -19.6 kcal/mol | 54.2 °C |
| CCGTTGAAAAACGG (((((....))))) | -19.9 kcal/mol | 54.3 °C |
| CCTAGGAAACTAGG (((((....))))) | -25.4 kcal/mol | 41.2 °C |

| Sequence | folding enthalpy [1] | Tm [2] |
| --- | --- | --- |
| CCTCAGAAATGAGG (((((....))))) | -19.7 kcal/mol | 45.2 °C |
| CCTTAGAAATAAGG (((((....))))) | -10.5 kcal/mol | 28.6 °C |
| CCTTCGAAAGAAGG (((((....))))) | -20.7 kcal/mol | 55.2 °C |
| CCTTTGAAAAAAGG (((((....))))) | -12.2 kcal/mol | 39.7 °C |
| CGAACGAAAGTTCG (((((....))))) | -29.2 kcal/mol | 68.7 °C |
| CGAACGGAAACGTCGTCG ((((((....)))..))) | -18.3 kcal/mol | 47.1 °C |
| CGAACGGAAACGTGGTCG ((((((....)))..))) | -12.7 kcal/mol | 32.7 °C |
| CGAACGGAAACGTTATCG ((((((....)))..))) | -14.6 kcal/mol | 28.8 °C |
| CGAAGCCGGAAACGGTCG (((..(((....)))))) | -12.6 kcal/mol | 37.8 °C |
| CGAAGCGGAAACGCATCG (((.(((....))).))) | -27.5 kcal/mol | 51.5 °C |
| CGAAGCGGAAACGCCTCG (((.(((....))).))) | -23.8 kcal/mol | 47.3 °C |
| CGAATCGGAAACGAGTCG (((.(((....))).))) | -40.2 kcal/mol | 51.3 °C |
| CGAATGAAAATTCG (((((....))))) | -22.5 kcal/mol | 48.1 °C |
| CGACCCGGAAACGGTCG (((.(((....)))))) | -30.1 kcal/mol | 52.5 °C |
| CGACCCGGAAACGGTTCG (((.(((....))).))) | -39.8 kcal/mol | 48.6 °C |
| CGACCGGAAACGGCCTCG ((((((....)))..))) | -11.9 kcal/mol | 30.2 °C |
| CGACCGGAAACGGGCTCG ((((((....)))..))) | -12.1 kcal/mol | 35.8 °C |
| CGACCGGAAACGGTTTCG ((((((....)))..))) | -10.3 kcal/mol | 33.5 °C |
| CGACGCCGGAAACGGTCG (((..(((....)))))) | -18.3 kcal/mol | 44.3 °C |
| CGACGCGGAAACGCATCG (((.(((....))).))) | -28 kcal/mol | 49.1 °C |
| CGACGCGGAAACGCTCG (((.(((....)))))) | -21.8 kcal/mol | 49.3 °C |
| CGACGTCGGAAACGATCG (((..(((....)))))) | -11.2 kcal/mol | 37 °C |
| CGACTCGGAAACGACTCG (((.(((....))).))) | -30.6 kcal/mol | 34.2 °C |
| CGAGAGAAATCTCG (((((....))))) | -23.9 kcal/mol | 47.5 °C |
